# SENP7 block – blocks the human protease SENP7. Q9BQF6. recombinant SENP7, Z-RLRGG-aminoluciferin luminescence, 40 min. inhibition, % at 5 µM. 330,000 tested, 1.5% active. AID 434973;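 active = inhibition above about 50% at the single test dose, limit read from the data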;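 also: plate controls were DMSO with enzyme for no effect and no enzyme buffer wells for full effect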
# Target sequence (Q9BQF6 706-1050 limits assumed): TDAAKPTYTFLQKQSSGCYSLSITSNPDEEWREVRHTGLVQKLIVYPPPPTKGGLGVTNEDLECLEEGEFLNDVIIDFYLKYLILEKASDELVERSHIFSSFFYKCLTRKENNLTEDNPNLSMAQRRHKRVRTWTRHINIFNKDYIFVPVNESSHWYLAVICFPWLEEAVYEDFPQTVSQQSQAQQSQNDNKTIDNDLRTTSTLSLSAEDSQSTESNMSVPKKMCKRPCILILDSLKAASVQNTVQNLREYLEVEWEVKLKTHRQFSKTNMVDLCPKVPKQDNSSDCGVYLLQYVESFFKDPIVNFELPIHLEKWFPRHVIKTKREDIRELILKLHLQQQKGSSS
# SENP8 block-1 – blocks the human protease SENP8 | inhibition, % at 10 µM | AID 2540 | Q96LD8 | 330,000 tested, 1.2% active | purified SENP8, Z-RLRGG-aminoluciferin cleavage, luminescence; in the data active = inhibition above about 50%
# SENP8 block-2 – blocks human SENP8 cleavage of Nedd8 substrate; Q96LD8; recombinant SENP8, Nedd8 substrate fluorescence; inhibition, % at 20 µM; 360,000 tested, 0.64% active; in the data active = inhibition mostly above about 40%, no sharp cut-off; inactive = mostly below about 27%
# SENP6 block – blocks the human protease SENP6 | 330,000 tested, 1.8% active | Q9GZR1 | inhibition, % at 10 µM | Recombinant SENP6 catalytic domain, aminoluciferin luminescence;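 active = inhibition above about 50% at the single tested dose, limit read from the data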;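 also: plate controls were DMSO wells with enzyme for no effect and DMSO wells lacking enzyme for full effect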
# SENP1 inh – SENP1 (human) catalytic domain inhibition. Q9P0U3. recombinant SENP1 catalytic domain, CyPet-SUMO1-YPet FRET cleavage. inhibition, % at 10 µM. 360,000 tested, 0.21% active;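 active = inhibition at least 30% at 10 µM, raw YFP signal under a set limit, fluorescence ratio 0.5 to 1.5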;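 also: 0% = enzyme with DMSO and 100% = no enzyme wells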
#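 Test system: human SENP1 catalytic domain; medium: Tris pH 8 buffer plus EDTA, NaCl, BME, BSA, NP40, catalase; incubation: 50 min reaction at room temperature; technique: FRET, CFP and YFP emission; controls: no-enzyme low control and enzyme-plus-DMSO high control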
# SENP8 confirm – human SENP8 inhibition, confirmed. Recombinant SENP8, Z-RLRGG-aminoluciferin luminescence, 60 min. inhibition, % at 12.5 µM. 6,200 tested, 40% active. shares compounds with SENP7 block;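 active = mean inhibition across replicates above about 50%, limit read from the data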
# SENP6 conf – human SENP6 inhibition, confirmed. inhibition, % at 12.5 µM. recombinant SENP6, Z-RLRGG-aminoluciferin luminescence. 6,200 tested, 58% active. AID 488915. shares compounds with SENP7 block
# SENP7 conf – human SENP7 inhibition, confirmed; recombinant SENP7, Z-RLRGG-aminoluciferin luminescence, 40 min; inhibition, % at 12.5 µM; shares compounds with SENP7 block; 6,200 tested, 69% active
# Casp3 select – inhibits human caspase-3 in SENP selectivity test. 6,200 tested, 60% active. purified caspase-3, Z-DEVD-aminoluciferin luminescence, 60 min. AID 488918. shares compounds with SENP7 block. inhibition, % at 12.5 µM;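 active = mean inhibition above about 50%, limit read from the data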;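 also: plate controls were enzyme with DMSO for no effect and wells without caspase-3 for full effect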
# Target sequence (P42574 28-227 limits assumed): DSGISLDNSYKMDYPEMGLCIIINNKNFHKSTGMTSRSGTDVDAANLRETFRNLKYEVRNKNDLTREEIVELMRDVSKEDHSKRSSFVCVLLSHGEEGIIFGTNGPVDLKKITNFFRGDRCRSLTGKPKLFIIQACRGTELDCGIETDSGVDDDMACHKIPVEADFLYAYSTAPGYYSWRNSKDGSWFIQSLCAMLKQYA
# SENP luc ctr – luminescence interference (SENP counter-screen); AID 488919; Pre-incubated SENP8/Z-RLRGG-aminoluciferin, luciferase luminescence interference; shares compounds with SENP7 block; 6,200 tested, 39% active; inhibition, % at 12.5 µM;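 active = mean inhibition above about 50% when retested at one dose, limit read from the data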;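 also: plate controls were DMSO wells with completed reaction for no effect and substrate without enzyme for full effect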
# An asterisk follows results filed as active; · = not tested or not shown. Only some compounds are listed: those with a hit (about 2.5% of all), similar ones and a draw of the others.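 The calls were made as follows, unless noted: active = mean inhibition above about 50% in the one-dose retest (limit read from the data); inactive = the rest.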
SMILES,SENP7 block,SENP8 block-1,SENP8 block-2,SENP6 block,SENP1 inh,SENP8 confirm,SENP6 conf,SENP7 conf,Casp3 select,SENP luc ctr
Clc1ccc2nc(COc3ccccc3)[nH]c2c1,5.7,5.3,9.1,4.5,1.1,·,·,·,·,·
Cc1c(C(=O)/C=C/c2cccs2)oc2ccc(F)cc12,-13.2,2.2,19.5,51.6*,-10.8,28.4,13.5,11.2,-3.7,21.0
Cc1nc(NC(=O)c2ccccc2O)sc1C,54.0*,33.9,-170.2,48.5,1.3,-21.2,39.3,37.6,7.4,-4.3
O=C(Nc1ccccc1N1CCCCC1)C1CCN(C(=O)c2ccc(Cl)cc2)CC1,-12.3,-4.0,5.2,-16.4,2.3,·,·,·,·,·
CCC(=O)Nc1cccc(NC(=O)c2cc3ccccc3o2)c1,74.0*,53.7*,21.8,67.4*,2.4,74.3*,66.7*,88.3*,73.9*,70.3*
N#Cc1ccc(CSc2ccccn2)c(Cl)c1,1.0,-4.5,7.5,-30.5,-0.2,·,·,·,·,·
N/C(=N\OC(=O)CCC1CCCC1)c1ccccc1,17.3,41.3,4.8,68.9*,0.1,71.6*,70.9*,88.8*,82.7*,53.1*
COc1ccc(/C(N)=N/OC(=O)Cc2cccs2)cc1,1.1,8.5,4.9,50.8*,1.7,30.2,28.3,67.3*,25.7,33.0
CCCCNc1c(-c2cccc(SC3CCCCC3)c2)nc2ccc(Cl)cn12,-4.8,-3.1,-483.5,-10.8,-60.1,·,·,·,·,·
O=c1ccn([C@@H]2O[C@H](CNCc3ccccc3OCc3ccc(Cl)cc3Cl)[C@@H](O)[C@H]2O)c(=O)[nH]1,·,·,15.9,·,-0.5,·,·,·,·,·
COc1ccc(C(=O)Nc2ccc3c(c2)OCCO3)cc1,-15.5,69.8*,22.2,72.7*,1.3,80.9*,81.3*,96.9*,90.6*,82.9*
O=C(c1ccccc1)c1ccc(N2CCN(C(=O)c3ccc(F)cc3F)CC2)c(F)c1,·,·,-82.6,·,0.3,·,·,·,·,·
Cc1cc(C(=O)Nc2ccc3ccccc3c2)c(C)o1,68.7*,73.3*,-20.2,84.3*,-1.1,84.5*,84.3*,96.5*,65.8*,67.6*
COc1ccc(-c2cc(=O)c3cc(OC)ccc3o2)cc1,98.3*,87.9*,-172.9,92.0*,-1.7,9.4,35.4,3.7,25.4,6.0
Clc1ccc(-c2nnc(-c3ccco3)o2)cc1,72.6*,51.8*,-188.4,62.8*,3.0,35.9,41.4,59.1*,54.3*,0.3
O=C(/C=C/c1ccco1)Nc1ccc(N2CCCC2)cc1,68.1*,43.5,28.0,63.1*,-4.3,39.3,31.5,56.9*,21.0,26.9
CN(C)c1ccc(C(=O)c2ccc(O)cc2O)cc1,41.9,49.1,31.4,67.3*,0.8,53.8*,51.4*,83.2*,45.5,60.5*
Cc1ccc(Cn2ccnc2C(=O)Nc2ccccc2)cc1,72.8*,50.7*,4.0,78.8*,1.6,4.4,-0.2,46.6,8.8,22.2
CCN1C(=O)/C(=C/C=C2/SCCN2C)SC1=S,76.5*,47.8,46.8*,80.0*,27.3,-0.5,12.8,9.9,16.2,4.9
Cc1cc(Cl)nc2c(C(C)C)cccc12,-10.4,-15.6,0.0,-20.7,2.4,·,·,·,·,·
Cc1nn(-c2ccccc2)c(Cl)c1/C=C1\SC(=S)NC1=O,40.5,0.5,18.7,1.6,8.3,·,·,·,·,·
CC(NS(=O)(=O)OCC(Cl)(Cl)Cl)c1ccc(Br)cc1 (centres undefined),-2.2,5.9,11.7,1.0,3.7,·,·,·,·,·
CCOc1ccccc1NC(=O)C1CCN(c2ccc(S(=O)(=O)N3CCCC3)cc2)CC1,-2.9,7.0,-4.4,1.1,0.8,·,·,·,·,·
CCc1c(C)nc(SCc2ccccn2)[nH]c1=O,-6.2,-0.8,14.3,-0.1,0.3,·,·,·,·,·
CC12CC3(C)CC(C)(C1)CC(C(=O)NC(=S)N1CCCC1)(C2)C3,-11.8,-0.5,2.7,-13.9,-0.6,·,·,·,·,·
SMILES,SENP7 block,SENP8 block-1,SENP8 block-2,SENP6 block,SENP1 inh,SENP8 confirm,SENP6 conf,SENP7 conf,Casp3 select,SENP luc ctr
O=c1ccnc(S/C=C/c2ccccc2)[nH]1,-1.9,71.3*,8.9,82.6*,-0.9,78.1*,73.4*,88.8*,87.1*,75.6*
Cc1[nH]nc(C(=O)NN=Cc2ccccc2Cl)c1N=NN(C)C,·,·,-6.4,·,1.8,·,·,·,·,·
COc1cc(C(=O)Nc2ccc(S(=O)(=O)N3CCOCC3)cc2)c([N+](=O)[O-])cc1OC,-1.2,5.2,7.2,-2.1,1.0,·,·,·,·,·
Cc1ccc(S(=O)(=O)NNC(=O)C(O)(c2ccccc2C)c2ccccc2C)cc1,2.9,0.0,12.5,-3.6,1.6,·,·,·,·,·
COc1cc(CN(C)C)cc(C=O)c1O,-4.7,-0.5,13.3,-11.4,-1.0,·,·,·,·,·
COc1ccc(NC(=O)/C=C/c2ccc3c(c2)OCO3)cc1,79.0*,45.1,3.9,67.3*,3.6,28.6,34.5,76.8*,66.6*,71.6*
Nc1ncnc2c1ncn2[C@@H]1O[C@H](C(=O)NCC2CCN(Cc3ccccc3)CC2)[C@@H](O)[C@H]1O,·,·,10.8,·,-0.8,·,·,·,·,·
O=C(/C=C/c1ccccc1)c1ccc2c(c1)OCO2,93.3*,76.3*,11.6,82.4*,2.3,20.0,50.6*,33.0,28.1,89.5*
C=CCOc1c(Br)cc(/C=N/Nc2ccc(C(=O)O)cc2)cc1OCC,55.0*,77.2*,-311.6,84.5*,-18.1,87.7*,86.8*,94.2*,29.2,56.0*
Cc1ccc(NCc2nc3ccccc3n2C)cc1,3.5,12.3,-76.5,38.7,-5.3,·,·,·,·,·
CCCCn1c(N)c(N(CC)C(=O)c2c(C)noc2C)c(=O)[nH]c1=O,5.0,-1.9,13.8,-15.1,0.6,·,·,·,·,·
Fc1ccccc1/C=N/Nc1nc2ccccc2o1,69.5*,-2.6,-103.9,13.8,-9.0,-3.0,7.1,16.0,21.0,7.7
O=C(Nc1cnc2sccn2c1=O)c1ccc(Cl)cc1Cl,55.5*,-8.5,-22.9,29.4,-0.7,13.9,13.0,34.8,52.7*,15.9
